Usually IC50 stands for the point on the concentration scale where inhibition reaches its midpoint. A low value points to higher potency. For orientation: inhibition means the share of the control response that was lost under treatment. A higher inhibition goes with a response far below the control.

The target of data set [1] is T1, Substance-P receptor (Homo sapiens, UniProt P25103). In words: Binding affinity at human Tachykinin receptor 1 expressed in CHO cells by [3H]-substance P displacement. In kind it is cell-based. In a few lines:
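Membranes (10–20 μg protein) from CHO cells expressing human NK1 receptor were incubated 60 min at 25 °C in 50 mM Tris–HCl pH 7.4 with 2 mM MgCl2, 100 μg/mL bacitracin and 0.25 nM [3H]substance P.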

For data set [2], the target named is Sodium-dependent serotonin transporter (Rattus norvegicus, UniProt P31652). In words: Binding affinity at serotonin transporter from rat cerebral cortex by [3H]-paroxetine displacement. In kind it is tissue-based. Summed up: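 Rat cerebral cortex membranes (100–200 μg protein) were incubated 120 min at 25 °C in 50 mM Tris–HCl pH 7.4 with 2 mM MgCl2 and 0.05 nM radioligand. Nonspecific binding was defined with 5 μM imipramine.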
Sequence of Sodium-dependent serotonin transporter (P31652 whole entry): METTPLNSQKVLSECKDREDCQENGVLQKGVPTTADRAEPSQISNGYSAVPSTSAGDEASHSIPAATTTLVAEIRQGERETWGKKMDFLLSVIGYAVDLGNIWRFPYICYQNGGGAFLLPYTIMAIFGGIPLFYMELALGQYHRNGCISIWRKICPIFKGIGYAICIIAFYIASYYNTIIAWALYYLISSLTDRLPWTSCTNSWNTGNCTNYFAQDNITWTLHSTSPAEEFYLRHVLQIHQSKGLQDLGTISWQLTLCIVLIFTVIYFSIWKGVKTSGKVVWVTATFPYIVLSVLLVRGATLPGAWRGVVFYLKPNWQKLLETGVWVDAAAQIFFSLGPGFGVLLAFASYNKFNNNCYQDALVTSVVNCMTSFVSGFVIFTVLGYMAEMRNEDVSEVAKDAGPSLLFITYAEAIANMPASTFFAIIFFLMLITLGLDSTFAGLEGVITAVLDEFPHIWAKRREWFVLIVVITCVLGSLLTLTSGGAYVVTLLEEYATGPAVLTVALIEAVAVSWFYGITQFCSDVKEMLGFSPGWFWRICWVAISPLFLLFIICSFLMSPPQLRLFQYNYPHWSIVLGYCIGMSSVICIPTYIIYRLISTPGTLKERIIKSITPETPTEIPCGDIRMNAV

A short description of data set [3]: Lipophilicity. In kind it is physicochemical.
Data set [4] has as its target T1, Substance-P receptor. In words: Binding affinity towards human Tachykinin receptor 1 expressed in CHO cells using [3H]-substance P; Less than 50% inhibition at 10e-5 M. In kind it is cell-based.

Bounds are passed on as bounds.

T1 sequence (P25103 whole entry): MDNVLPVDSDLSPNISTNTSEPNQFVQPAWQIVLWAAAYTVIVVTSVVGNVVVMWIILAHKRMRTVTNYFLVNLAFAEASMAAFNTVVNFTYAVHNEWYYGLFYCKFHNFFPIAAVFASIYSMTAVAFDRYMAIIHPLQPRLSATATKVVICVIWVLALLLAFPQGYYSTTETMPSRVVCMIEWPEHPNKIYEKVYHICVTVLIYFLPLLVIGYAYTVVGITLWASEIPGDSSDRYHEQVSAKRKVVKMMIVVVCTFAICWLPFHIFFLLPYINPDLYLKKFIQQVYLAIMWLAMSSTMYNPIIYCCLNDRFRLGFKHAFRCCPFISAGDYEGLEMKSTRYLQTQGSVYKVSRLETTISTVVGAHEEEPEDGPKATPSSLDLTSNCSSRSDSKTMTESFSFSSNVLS

On to `O=C(CCc1cc(C(F)(F)F)cc(C(F)(F)F)c1)N(Cc1ccc(F)cc1)C1CCNCC1`, for which the 50% inhibitory concentration (IC50) at Substance-P receptor [1] was 31.6 nM; in data set [2] it was 316 nM. Moreover, the “Log K' IAM” value in data set [3] turned out to be 2.9.
Taken in the same sequence, the figures for `Fc1ccc(N(CCCc2cc(C(F)(F)F)cc(C(F)(F)F)c2)C2CCNCC2)cc1` were 50.1 nM, 39.8 nM and 3.9.
On to `O=C(CCc1cc(C(F)(F)F)cc(C(F)(F)F)c1)N(Cc1ccccc1Cl)C1CCNCC1`, for which the half-maximal inhibitory concentration (IC50) was 100 nM on Substance-P receptor [1] and 200 nM in data set [2]. Further, the “Log K' IAM” value in data set [3] stood at 3.2.
As to `O=C(COc1cc(C(F)(F)F)cc(C(F)(F)F)c1)N(c1cccc(Cl)c1)C1CCNCC1`, the concentration for half-maximal inhibition (IC50) at Substance-P receptor [1] is 200 nM; in data set [2], 158 nM. Besides, the “Log K' IAM” value in data set [3] stood at 3.
Taken in the same sequence, the figures for `Cc1cc(C)cc(OCC(=O)N(Cc2cccc(Cl)c2)C2CCNCC2)c1` were 100 nM, 25.1 nM and 2.6.
Turning to `O=C(COc1cc(C(F)(F)F)cc(C(F)(F)F)c1)N(c1cc(Cl)cc(Cl)c1)C1CCNCC1`, the inhibition on Substance-P receptor [4] is under 5%. Also, the concentration for half-maximal inhibition (IC50) in data set [2] is 158 nM. Besides, the “Log K' IAM” value in data set [3] was found to be 3.4.
Consider `O=C(COc1cc(C(F)(F)F)cc(C(F)(F)F)c1)N(c1ccc(F)cc1)C1CCNCC1`, for which the IC50 on Substance-P receptor [1] is 316 nM; in data set [2], 631 nM. Moreover, the “Log K' IAM” value in data set [3] is 2.5.
`O=C(COc1cc(F)cc(F)c1)N(Cc1cccc(Cl)c1)C1CCNCC1`: at Substance-P receptor [4], the inhibition was under 5%. For the same molecule, the half-inhibitory concentration (IC50) in data set [2] is 20 nM. Besides, in data set [3], the “Log K' IAM” value is 2.4.
Consider `O=C(COc1cc(Cl)cc(Cl)c1)N(Cc1cccc(Cl)c1)C1CCNCC1`, for which the half-inhibitory concentration (IC50) at Substance-P receptor [1] is 126 nM; in data set [2] it was 50.1 nM. Besides, the “Log K' IAM” value in data set [3] turned out to be 3.1.
For the molecule `Fc1ccc(CN(CCCc2cc(C(F)(F)F)cc(C(F)(F)F)c2)C2CCNCC2)cc1`, the IC50 is 126 nM at Substance-P receptor [1] and 25.1 nM in data set [2]. The “Log K' IAM” value in data set [3] came to 3.8.
On to `O=C(CCc1cc(C(F)(F)F)cc(C(F)(F)F)c1)N(c1ccc(F)cc1)C1CCNCC1`, for which the IC50 is 200 nM at Substance-P receptor [1] and 251 nM in data set [2]. Also, in data set [3], the “Log K' IAM” value is on record as 2.9.
In the same order, the values of `Cc1cccc(CN(C(=O)COc2cc(C(F)(F)F)cc(C(F)(F)F)c2)C2CCNCC2)c1` are 79.4 nM, 251 nM and 3.3.
For the molecule `O=C(COc1cc(F)cc(C(F)(F)F)c1)N(c1ccc(Cl)c(Cl)c1)C1CCNCC1`, the inhibition at Substance-P receptor [4] is under 5%. This molecule also gave an IC50 in data set [2] of 39.8 nM. The “Log K' IAM” value in data set [3] was 3.
In the same order, the values of `O=C(COc1cc(F)cc(C(F)(F)F)c1)N(Cc1cccc(Cl)c1)C1CCNCC1` are under 5%, 100 nM and 2.9.
As to `O=C(COc1cc(C(F)(F)F)cc(C(F)(F)F)c1)N(Cc1ccccc1Cl)C1CCNCC1`, the IC50 at Substance-P receptor [1] is 126 nM; in data set [2], 158 nM. Moreover, the “Log K' IAM” value in data set [3] came out at 3.2.
`O=C(COc1cc(C(F)(F)F)cc(C(F)(F)F)c1)N(Cc1cccc(Cl)c1)C1CCNCC1`: the half-inhibitory concentration (IC50) at Substance-P receptor [1] is 25.1 nM; in data set [2] it was 158 nM. The “Log K' IAM” value in data set [3] is listed as 3.4.
In the case of `Cc1cccc(CN(C(=O)CCc2cc(C(F)(F)F)cc(C(F)(F)F)c2)C2CCNCC2)c1`, the IC50 at Substance-P receptor [1] is 25.1 nM; in data set [2], 200 nM. For the same molecule, the “Log K' IAM” value in data set [3] is 3.2.
In the same order, the values of `O=C(COc1cc(C(F)(F)F)cc(C(F)(F)F)c1)N(c1ccc(Cl)c(Cl)c1)C1CCNCC1` are 31.6 nM, 158 nM and 3.4.

These data come from ChEMBL document CHEMBL1135382, “First dual NK(1) antagonists-serotonin reuptake inhibitors: synthesis and SAR of a new class of potential antidepressants” (Bioorg Med Chem Lett, 2002).
